The source of these data is ChEMBL document CHEMBL4052634, “Covalent inhibitors of LgtC: A blueprint for the discovery of non-substrate-like inhibitors for bacterial glycosyltransferases” (Bioorg Med Chem, 2017).

Each structure is given as a SMILES string. Calls of active or inactive are those of the source. No cut-off for these calls is given here.

The term inhibition denotes the change of the read-out against control, counted positive when it falls.

Experiment [1] addresses Intestinal-type alkaline phosphatase (Bos taurus) (UniProt P19111). The experiment can be described thus: Inhibition of calf intestinal alkaline […] at 0.1 to 100 uM using UDP as substrate after 20 mins by malachite green dye-based assay.
Experiment [2] has as its system Neisseria meningitidis. Nature of the experiment: Binding affinity to Neisseria meningitidis alpha-1,4-galactosyltransferase assessed as covalent adduct formation at 100 uM after 20 mins by mass spectrometric analysis. The note with it: TDE = time-dependent effect. The essentials:
(§1)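 LgtC stock without DTT activation, diluted in 13 mM HEPES pH 7.0, incubated with inhibitor (100 or 50 µM, added in DMSO; 10% final DMSO) for 20 min at 30 °C; samples injected directly for electrospray MS to detect protein-inhibitor adducts.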

Experiment [3] relates to Neisseria meningitidis. Nature of the experiment: Inhibition of Neisseria meningitidis alpha-1,4-galactosyltransferase assessed as consumption of donor UDP-Gal by measuring turnover rate at 0.1 to 100 uM using lactose as substrate preincubated for 5 mins followed by lactose and UDP-Gal addition measured after 20 mins by malachite green dye-based assay relative to total UDP-Gal used.

For experiment [4], the system named is Neisseria meningitidis. Nature of the experiment: Inhibition of Neisseria meningitidis alpha-1,4-galactosyltransferase assessed as consumption of donor UDP-Gal by measuring turnover rate at 0.1 to 100 uM using lactose as substrate preincubated for 20 mins followed by lactose and UDP-Gal addition measured after 20 mins by malachite green dye-based assay relative to total UDP-Gal used.

Experiment [5] deals with Neisseria meningitidis. The experiment can be described thus: Inhibition of Neisseria meningitidis alpha-1,4-galactosyltransferase assessed as consumption of donor UDP-Gal by measuring turnover rate at 0.1 to 100 uM using lactose as substrate preincubated for 60 mins followed by lactose and UDP-Gal addition measured after 20 mins by malachite green dye-based assay relative to total UDP-Gal used.

The subject of experiment [6] is Neisseria meningitidis. Nature of the experiment: Inhibition of Neisseria meningitidis alpha-1,4-galactosyltransferase assessed as consumption of donor UDP-Gal by measuring turnover rate at 0.1 to 100 uM using lactose as substrate preincubated for 180 mins followed by lactose and UDP-Gal addition measured after 20 mins by malachite green dye-based assay relative to total UDP-Gal used.

For experiment [7], the system named is Neisseria meningitidis. Nature of the experiment: Inhibition of Neisseria meningitidis alpha-1,4-galactosyltransferase assessed as rate constant for enzyme activity at 6 uM using lactose as substrate preincubated with substrate measured after 20 mins in presence of UDP-Gal. The method, boiled down:
(§2)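 Activity measured at a series of inhibitor concentrations (0.5-200 µM range overall) after pre-incubation with LgtC for 0, 5, 10, 20 and 30 min, using the pre-incubation protocols (lactose 2 mM, UDP-Gal 28 µM, 20 min at 30 °C, malachite green); % of DMSO control plotted semi-logarithmically versus pre-incubation time to give kobs; kobs versus concentration gave Ki and kinact; triplicate.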

In experiment [8] the test system is Neisseria meningitidis. The experiment can be described thus: Inhibition of Neisseria meningitidis alpha-1,4-galactosyltransferase assessed as rate constant for enzyme activity at 15 uM using lactose as substrate preincubated with substrate measured after 20 mins in presence of UDP-Gal. The essentials: as §2
Experiment [9] concerns Neisseria meningitidis. The experiment can be described thus: Inhibition of Neisseria meningitidis alpha-1,4-galactosyltransferase assessed as rate constant for enzyme activity at 100 uM using lactose as substrate preincubated with substrate measured after 20 mins in presence of UDP-Gal. The method, boiled down: as §2
Experiment [10] has as its system Neisseria meningitidis. Nature of the experiment: Inhibition of Neisseria meningitidis alpha-1,4-galactosyltransferase assessed as rate constant for enzyme activity at 200 uM using lactose as substrate preincubated with substrate measured after 20 mins in presence of UDP-Gal. The essentials:
as §2

The test system of experiment [11] is Neisseria meningitidis. Nature of the experiment: Binding affinity to Neisseria meningitidis alpha-1,4-galactosyltransferase assessed as covalent-enzyme adduct formation at 50 uM after 20 mins by mass spectroscopy. The note with it: 100 uM, in the assay text read “at 100 uM” for “at 50 uM”. The method, boiled down:
as §1

The test system of experiment [12] is Neisseria meningitidis. Nature of the experiment: Inhibition of Neisseria meningitidis alpha-1,4-galactosyltransferase assessed as consumption of donor UDP-Gal by measuring turnover rate at 0.1 to 50 uM using lactose as substrate in presence of UDP-Gal measured after 20 min by malachite green dye-based assay relative to total UDP-Gal used. The method, boiled down:
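No pre-incubation: DTT-activated LgtC with MnCl2 5 mM, CIP 10 U/mL, egg-white lysozyme 1 mg/mL, 0.01% Triton, 13 mM HEPES pH 7.0, lactose 2 mM, inhibitor in DMSO (10% final); started with UDP-Gal 28 µM, 20 min at 30 °C, 20-50% donor turnover. Malachite green read at 620 nm against a UDP calibration curve, background without acceptor subtracted, % of assay window; triplicate minimum; IC50 from sigmoidal fit.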

For experiment [13], the system named is Neisseria meningitidis. The experiment can be described thus: Inhibition of Neisseria meningitidis alpha-1,4-galactosyltransferase assessed as consumption of donor UDP-Gal by measuring turnover rate at 0.1 to 50 uM using lactose as substrate preincubated for 10 mins followed by lactose and UDP-Gal addition measured after 20 mins by malachite green dye-based assay relative to total UDP-Gal used. The method, boiled down:
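Enzyme (DTT-activated) with MnCl2 5 mM, CIP 10 U/mL, lysozyme 1 mg/mL, 0.01% Triton, 13 mM HEPES pH 7.0 and inhibitor in DMSO (10% final) pre-incubated 10 min at 30 °C before UDP-Gal (28 µM) plus lactose (2 mM) added; 20 min at 30 °C; UDP read by malachite green at 620 nm versus UDP standard curve, background-corrected; triplicate.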

Experiment [14] relates to Neisseria meningitidis. Nature of the experiment: Inhibition of Neisseria meningitidis alpha-1,4-galactosyltransferase assessed as consumption of donor UDP-Gal by measuring turnover rate at 0.1 to 50 uM using lactose as substrate preincubated for 30 mins followed by lactose and UDP-Gal addition measured after 20 mins by malachite green dye-based assay relative to total UDP-Gal used.

Experiment [15] deals with Neisseria meningitidis. Nature of the experiment: Inhibition of Neisseria meningitidis alpha-1,4-galactosyltransferase assessed as consumption of donor UDP-Gal by measuring turnover rate at 0.1 to 50 uM using lactose as substrate preincubated for 60 mins followed by lactose and UDP-Gal addition measured after 20 mins by malachite green dye-based assay relative to total UDP-Gal used.

Experiment [16] relates to Neisseria meningitidis. Nature of the experiment: Inhibition of Neisseria meningitidis alpha-1,4-galactosyltransferase assessed as consumption of donor UDP-Gal by measuring turnover rate at 0.1 to 50 uM using lactose as substrate preincubated for 180 mins followed by lactose and UDP-Gal addition measured after 20 mins by malachite green dye-based assay relative to total UDP-Gal used.

The test system of experiment [17] is Neisseria meningitidis. The experiment can be described thus: Binding affinity to Neisseria meningitidis alpha-1,4-galactosyltransferase assessed as covalent adduct formation at 50 uM by mass spectrometric analysis. The note with it: TDE = time-dependent effect. The essentials: as §1
For experiment [18], the system named is Neisseria meningitidis. The experiment can be described thus: Inhibition of Neisseria meningitidis alpha-1,4-galactosyltransferase assessed as rate constant for enzyme activity at 1.5 uM using lactose as substrate preincubated with substrate measured after 20 mins in presence of UDP-Gal. The method, boiled down: as §2
Experiment [19] deals with Neisseria meningitidis. The experiment can be described thus: Inhibition of Neisseria meningitidis alpha-1,4-galactosyltransferase assessed as rate constant for enzyme activity at 2 uM using lactose as substrate preincubated with substrate measured after 20 mins in presence of UDP-Gal. The essentials:
as §2

The test system of experiment [20] is Neisseria meningitidis. Nature of the experiment: Inhibition of Neisseria meningitidis alpha-1,4-galactosyltransferase assessed as rate constant for enzyme activity at 3 uM using lactose as substrate preincubated with substrate measured after 20 mins in presence of UDP-Gal. The essentials: as §2
In experiment [21] the test system is Neisseria meningitidis. The experiment can be described thus: Binding affinity to Neisseria meningitidis alpha-1,4-galactosyltransferase assessed as covalent-enzyme adduct formation at 100 uM after 20 mins by mass spectroscopy. The note with it: 50 uM, in the assay text read “at 50 uM” for “at 100 uM”. The method, boiled down:
as §1

Intestinal-type alkaline phosphatase (Bos taurus), sequence (P19111 20-506 limits assumed): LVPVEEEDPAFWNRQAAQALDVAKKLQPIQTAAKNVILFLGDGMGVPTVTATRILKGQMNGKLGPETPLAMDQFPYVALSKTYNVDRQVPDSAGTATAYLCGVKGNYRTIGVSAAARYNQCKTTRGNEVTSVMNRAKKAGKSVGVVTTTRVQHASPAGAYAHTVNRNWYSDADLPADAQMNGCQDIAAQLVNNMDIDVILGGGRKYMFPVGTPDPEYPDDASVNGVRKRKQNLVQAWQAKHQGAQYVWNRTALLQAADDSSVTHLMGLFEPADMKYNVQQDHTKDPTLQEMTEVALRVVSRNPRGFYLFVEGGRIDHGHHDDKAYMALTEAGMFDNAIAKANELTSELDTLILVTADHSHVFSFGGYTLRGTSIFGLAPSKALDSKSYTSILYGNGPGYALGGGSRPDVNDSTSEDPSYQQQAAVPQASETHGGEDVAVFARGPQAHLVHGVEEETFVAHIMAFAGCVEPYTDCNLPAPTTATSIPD

For `O=C1/C(=C\c2cccc(OCc3ccccc3)c2)C(C(F)(F)F)=NN1c1ccccc1`, in [1], the inhibition entry was “inactive”. The Activity result in the experiment with Neisseria meningitidis [2] was “Tde”. Moreover, the inhibition with Neisseria meningitidis [3] was 30%; in the experiment on Neisseria meningitidis [4], 27%; with Neisseria meningitidis [5], 29%; in the experiment with Neisseria meningitidis [6], 19%. The K worked out at 0.01 min⁻¹ with Neisseria meningitidis [7], 0.021 min⁻¹ with Neisseria meningitidis [8], 0.072 min⁻¹ in the experiment with Neisseria meningitidis [9] and 0.079 min⁻¹ in the experiment with Neisseria meningitidis [10]. Moreover, in the experiment with Neisseria meningitidis [11], the result was Active.
`COc1ccc(/C=C2\C(=O)N(c3ccccc3)N=C2C(F)(F)F)cc1Br`: the inhibition in the experiment with Neisseria meningitidis [12] is 30%; in the experiment with Neisseria meningitidis [13] it was 46%; in the experiment with Neisseria meningitidis [14] it was 32%; in the experiment with Neisseria meningitidis [15], 39%; in the experiment with Neisseria meningitidis [16] it was 26%. For the same molecule, the Activity result in the experiment with Neisseria meningitidis [17] was “Tde”. For the same molecule, the K in the experiment on Neisseria meningitidis [18] amounted to 0.017 min⁻¹; in the experiment with Neisseria meningitidis [19] it was 0.012 min⁻¹; in the experiment with Neisseria meningitidis [20] it was 0.025 min⁻¹. In the experiment on Neisseria meningitidis [21], the outcome was Active.
